Rows were chosen to be rich in hits. Some 2.2% of all compounds tested hit in one or more screens of this group.
G6PDH CS: counter-screen for G6PDH assay hits: L. mesenteroides G6PDH inhibition; Purified L. mesenteroides G6PDH, diaphorase/resazurin coupled fluorescence, 45 min; 200,000 compounds, 0.12% hits; inhibition, % at 5 µM; in the data active = inhibition above about 50%
ROMK primary: modulates human ROMK potassium channel activity; 130,000 compounds, 2% hits; B-score at 10 µM; Tet-inducible ROMK, thallium flux fluorescence; actives lie on both sides; P48048;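 active = signal ratio slope over the read window, or its plate-corrected B-score, at least 3 SD from the plate mean, either direction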;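 also: B-score of the F/F0 ratio slope over 7 to 12 s after thallium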
Target sequence (P48048 whole entry, looked up): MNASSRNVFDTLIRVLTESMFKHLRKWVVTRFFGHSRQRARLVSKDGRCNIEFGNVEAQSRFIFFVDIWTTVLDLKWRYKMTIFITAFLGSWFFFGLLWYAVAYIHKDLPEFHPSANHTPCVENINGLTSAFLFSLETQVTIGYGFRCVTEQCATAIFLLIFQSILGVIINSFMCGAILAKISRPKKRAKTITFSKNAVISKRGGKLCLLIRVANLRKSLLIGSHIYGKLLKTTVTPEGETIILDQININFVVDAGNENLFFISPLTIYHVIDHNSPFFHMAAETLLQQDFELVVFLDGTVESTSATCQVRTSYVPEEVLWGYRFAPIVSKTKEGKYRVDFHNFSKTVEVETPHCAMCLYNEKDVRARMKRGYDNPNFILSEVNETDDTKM
Diaphorase act: activates diaphorase or chemically reduces, flagging diaphorase assay artifacts; Diaphorase/resazurin coupled assay, resorufin fluorescence, 16 min; stronger effect = higher value; 1 = vehicle wells, 0 = NADH-free wells; activation factor at 20 µM; 190,000 compounds, 0.005% hits;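 active = diaphorase activity raised at least twofold by the compound at 20 µM; inactive = activation factor below 2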
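Measured by – red resorufin fluorescence at 544/590 nm excitation/emission · Test system – Clostridium kluyveri diaphorase, purified enzyme · Incubation – reaction time 16 min, room temperature · Buffer or medium – 50 mM HEPES pH 7.4 with 4.542 mM MgCl2, 0.005% Tween 20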
PMI act hi M6P: PMI (human) activation, high substrate. 190,000 compounds, 0.34% hits. activation factor at 20 µM. coupled PMI enzyme assay, resazurin fluorescence, 20 min; stronger effect = higher value; 1 = untreated enzyme, 0 = substrate-free blank. AID 1216. P34949;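 active = activation factor of 2 or more at 20 µM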
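Test system: Human PMI in coupled enzyme assay | Input: 15 ng/mL PMI | Medium: HEPES-buffered pH 7.4 with magnesium and detergent | Compound: One concentration, 20 µM, in 1% DMSO | Incubation: Enzyme reaction with compound 20 min at room temperature | Detection: Diaphorase-driven resazurin-to-resorufin fluorescence, excitation 544, emission 590 nm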
Diaphorase inh: inhibits diaphorase or chemically oxidizes, flagging diaphorase assay artifacts; diaphorase resazurin-to-resorufin fluorescence, NADH, 16 min; bacterial (C. kluyveri) enzyme, not human; inhibition, % at 20 µM; 190,000 compounds, 0.69% hits; AID 1217;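 active = primary screen inhibition at 20 µM above a set limit, cut at about 50% in these data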;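 also: plate controls were DMSO with full reaction for no effect and wells lacking NADH for full effect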
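Assay system – diaphorase enzyme from Clostridium kluyveri · Amount – diaphorase 0.14 U/mL (working solution) · Times – reaction incubation of 16 min at room temperature · Controls – No-NADH positive control and DMSO neutral control · Signal – resorufin fluorescence 544/590 nm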
PMI act: increases human mannose-6-phosphate isomerase activity; P34949; purified human PMI, coupled resazurin fluorescence, 20 min; stronger effect = higher value; 1 = vehicle control, 0 substrate-free wells; activation factor at 20 µM; 190,000 compounds, 0.005% hits;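 active = activation factor of 2 or more at 20 µM, relative to plate controls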
* marks the source's active call; other numbers are inactive results; . = no result given.

SMILES | G6PDH CS | ROMK primary | Diaphorase act | PMI act hi M6P | Diaphorase inh | PMI act
COc1ccc(-c2nnc3n(CCc4ccccc4)c(=O)c4ccccc4n23)cc1OC | 2.0 | . | 0.9 | 1.1 | 6.1 | 1.1
CCSc1nnc(-c2ccccc2SC)o1 | 7.9 | -0.137 | 0.9 | 2.1* | 9.1 | 1.8
O=C(CCSc1nc(-c2ccco2)cc(C(F)(F)F)n1)NCCN1CCOCC1 | 6.4 | 0.0227 | 0.9 | 1 | 5.7 | 1
Nc1c(N2CCCC2)cc(Cl)c2nonc12 | 56.6* | . | 0.4 | 0.4 | 61.7* | 0.5
O=c1[nH]c(=O)c2cc([N+](=O)[O-])cc([N+](=O)[O-])c2[nH]1 | 7.7 | 0.0619 | 1 | 2.2* | 3.7 | 1.7
COc1c(C)cccc1C(=O)NC(=S)Nc1cccc2nsnc12 | 10.1 | 0.604 | 0.3 | 1 | 66.2* | 1.1
Nc1nc2c(s1)CCc1c-2cnn1-c1ccccc1 | 61.7* | -1.79 | 0.3 | 0.4 | 66.2* | 0.1
Cc1sccc1C1C(C#N)=C(N)SC(N)=C1C#N | -14.1 | -2.18 | 0.9 | 1.6 | 14.6 | 1
CCc1cc[n+](C2=C([O-])c3ccccc3C(=O)/C2=N\S(=O)(=O)c2cccs2)cc1 | 50.8* | -0.58 | 0.8 | 0.6 | 20.7 | 1.1
CCc1cc2c(=O)n(-c3ccccc3)c(=S)[nH]c2s1 | 5.5 | . | 0.2 | 0.9 | 81.0* | 0.9
Cc1ccc(C)n1-c1ccc(N2CCOCC2)c(Br)c1 | 0.2 | -1.01 | 0.4 | 1 | 56.0* | 1
CC1=C(C#N)C(=O)NC(=O)/C1=C\c1ccc(-c2cc(C)c(C)cc2[N+](=O)[O-])o1 | 27.5 | 1.16 | 0.4 | 0.5 | 60.9* | 1
CC(C)Oc1ccc(/C(O)=C2/C(=O)C(=O)N(CCN(C)C)C2c2cccs2)cc1 (centres undefined) | 10.1 | 0.472 | 1 | 1.1 | 2.4 | 1.2
Nn1c(SCC(=O)N2CCCc3ccccc32)nncc1=O | 1.8 | 0.619 | 0.9 | 0.9 | 8.7 | 1
O=C(Nc1ccc(F)cc1F)N1CCC(c2nc3ccccc3o2)CC1 | 6.5 | -1.75 | 0.9 | 1 | 10.4 | 0.9
OCC1(CCc2ccccc2)CCN(Cc2ccc(OC(F)F)cc2)CC1 | 8.3 | -2.04 | 1.1 | 1.1 | -11.0 | 1
Fc1ccc(C(c2nnnn2CCc2ccccc2)N2CCCc3ccccc32)cc1 (centres undefined) | 5.9 | -0.245 | 0.7 | 0.9 | 27.8 | 0.8
O=C1CCCC2=C1C(c1ccc(O)c(O)c1)Nc1ccc3ncccc3c12 (centres undefined) | 28.5 | -0.958 | 0.3 | 0.5 | 71.3* | 0.5
Cc1ccc(NS(=O)(=O)c2cc(OCC(N)=O)c(C)cc2Cl)cc1C | 9.0 | -3.05* | 0.9 | 1.1 | 9.4 | 1.1
O=[N+]([O-])c1cc2oc3c(c2c(C=NCc2ccncc2)c1O)CCCC3 | -0.2 | . | 0.4 | 0.5 | 56.0* | 0.7
COc1ccc(C(=O)NNC(=O)c2cccc(F)c2)cc1 | 7.2 | . | 1.1 | 1 | -5.1 | 1.1
O=C(Nc1ccccc1Cc1ccccc1)c1ccccc1NS(=O)(=O)c1ccc(Cl)s1 | 0.3 | -3.55* | 0.7 | 0.9 | 29.5 | 1
N=c1n(CCN2CCOCC2)c2ccccc2n1CC(=O)c1ccc(Cl)c(Cl)c1 | 10.7 | -4.86* | 1 | 1.6 | 3.4 | 1.3
CCn1c(C)nc2cc(C(=O)NNC(=O)Nc3ccc(Cl)cc3)ccc21 | 4.7 | -0.007 | 0.9 | 2.8* | 7.7 | 1.9
CCN1CCN(CCCNC(=O)C2c3ccccc3C(=O)N(c3ccc(OC)cc3)C2c2ccc(OC)cc2)CC1 (centres undefined) | 2.3 | -0.529 | 1 | 0.9 | -0.4 | 1
SMILES | G6PDH CS | ROMK primary | Diaphorase act | PMI act hi M6P | Diaphorase inh | PMI act
Cc1cc(C)cc(-n2c(C)cc(/C=N/NC(=O)c3ccncc3)c2C)c1 | 11.9 | 0.729 | 0.8 | 0.8 | 17.5 | 0.8
O=C(NC1=C(NC2CCS(=O)(=O)C2)C(=O)c2ccccc2C1=O)c1ccccc1 (centres undefined) | 51.4* | -0.00543 | 0.3 | 0.7 | 71.5* | 0.9
Cc1ccc(S(=O)(=O)Nc2ccc3c(c2)c2c(n3S(=O)(=O)c3ccc(C)cc3)CCCC2=O)cc1 | 6.1 | . | 0.9 | 0.9 | 10.6 | 1
CC(C)(C)n1nnnc1C(c1ccc(Cl)cc1)N1CCCc2ccccc21 (centres undefined) | -9.9 | . | 0.9 | 0.9 | 12.1 | 0.9
COc1ccc(C2CC(c3cccs3)=NN2c2nc(-c3ccccc3)cs2)cc1OC (centres undefined) | -22.3 | . | 1 | 2.1* | 4.1 | 1.6
CCOc1c(Cl)cc(CNc2ccc(N3CCCC3)cc2)cc1OC | 12.3 | 0.374 | 0.3 | 0.2 | 74.4* | 0.1
CC(C)CN1C(=O)c2ccc(NC(=O)Cc3ccccc3)cc2C1=O | 13.2 | -0.557 | 1.1 | 1 | -10.4 | 1
c1ccc(N2CCN(c3nnc(Cc4cccnc4)c4ccccc34)CC2)nc1 | 5.8 | -0.956 | 0.8 | 0.9 | 17.6 | 0.9
Cn1c(CNC(=O)c2ccccc2F)nnc1SCc1nc2ccccc2c(=O)[nH]1 | 12.1 | 1.35 | 0.9 | 0.9 | 14.6 | 0.9
O=C(NC(=S)N(CCCCO)C1CCCCC1)c1sc2ccccc2c1Cl | 7.6 | 3.15* | 0.3 | 1.1 | 72.2* | 1
CCC1=NN2C(=N)/C(=C\c3ccc(OCc4cc(=O)n5nc(CC)sc5n4)c(OC)c3)C(=O)N=C2S1 | 0.4 | -0.656 | 0.5 | 1 | 54.2* | 1.1
O=C(Nc1c2c(nn1-c1ccc(F)cc1)CS(=O)C2)c1ccc(S(=O)(=O)N2CCOCC2)cc1 (centres undefined) | 5.1 | 0.0283 | 1 | 1 | 3.4 | 1
CCC(CC)C(=O)Nc1cc(Cl)ccc1C | 4.3 | 0.296 | 1 | 1 | 0.7 | 1
Cc1cccc(C)c1NC(=O)COC(=O)c1c2c(nc3ccccc13)/C(=C\c1ccc3c(c1)OCO3)CCC2 | 4.1 | -0.346 | 0.3 | 0.8 | 69.8* | 0.9
N#CC1=C(c2ccc(-c3ccccc3)cc2)COC1=O | 0.0 | 0.0964 | 1 | 2.4* | 2.4 | 1.7
CCCCSc1nc(O)cc(=O)n1CC | 3.8 | . | 1 | 1 | 2.6 | 1
CC1=C/C(=N\OS(=O)(=O)c2ccccc2)C(C)=CC1=O | 4.4 | -1.48 | 0 | 0.1 | 100.5* | -0.1
CNC(=O)NC(=O)C(C)Oc1ccccc1F (centres undefined) | 6.0 | 0.106 | 1 | 1 | -2.5 | 1.1
COC(=O)c1ccc(OC(=O)c2ccc(OC)cc2)c(OC)c1 | 0.7 | -0.503 | 1 | 0.9 | 2.0 | 0.9
COc1ccc(CC(=O)Nc2cc(Cl)ccc2C(=O)O)cc1 | 5.2 | -0.139 | 1 | 1.1 | -0.4 | 1.1
O=C(NCCO)c1ccc2nc(-c3ccco3)c(-c3ccco3)nc2c1 | 28.8 | . | 0.5 | 1.7 | 52.2* | 1.4
COCCCNC(=O)/C(C#N)=C/c1cc(C)[nH]c1C | 8.1 | . | 1 | 1 | 1.0 | 1
c1coc(-c2nc3ccccc3nc2-c2ccco2)c1 | 21.0 | . | 0.2 | 0.7 | 80.3* | 1.1
